Test results taken from article PMC2910176 (Food and chemical toxicology : an international journal …, 2010).

Columns and labels:
Hs-68 = assay: MTT cell viability assay in normal skin fibroblasts Hs-68; type: cell-based, human; conditions: for inhibition of cell proliferation in human normal skin fibroblasts: 3.125–25 μg/ml; for Concentration producing 50% growth inhibition (IC50): Hs-68 normal skin fibroblasts, 48 hours, MTT
[1] = tested on: human peripheral blood mononuclear cells (PBMC); assay: Cytokine production by PBMC; type: cell-based; conditions: for TNF-α production in PHA-activated PBMC / IFN-γ production in PHA-activated PBMC / IL-2 production in PHA-activated PBMC: 24 hours; for TNF-α production in PHA-activated PBMC: 10 and 15 μg/ml; for IFN-γ production in PHA-activated PBMC / IL-2 production in PHA-activated PBMC: data not shown
In short: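 PBMC came from buffy coat by Ficoll density separation, with ≥95% trypan-blue viability, at 4 × 10^5/well. Resting or PHA-activated (10 μg/ml final) cells received test compound at 5, 10 or 15 μg/ml, with matched vehicle, for 24 h. Supernatants were recovered by centrifugation (300×g), stored at −80°C and assayed for IL-2, IFN-γ and TNF-α by ELISA. There were 8 donors, four wells each, reported as mean + SD; the statistic was an unpaired t-test versus control.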

MCF-7 = assay: MTT cell viability assay in MCF-7; type: cell-based, human; conditions: for Concentration producing 50% growth inhibition (IC50): MCF-7, 48 hours, MTT
HepG2 = assay: MTT cell viability assay in HepG2; type: cell-based, human; conditions: for Concentration producing 50% growth inhibition (IC50): HepG2, 48 hours, MTT
[2] = tested on: human peripheral blood mononuclear cells (PBMC); assay: PBMC proliferation; type: cell-based; conditions: 72 hours, with polymyxin B; α-turmerone 10 or 15 μg/ml, ar-turmerone 5-15 μg/ml
In short: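 PHA-activated PBMC (PHA 10 μg/ml final; polymyxin B 10 μg/ml present to bind LPS) were incubated 72 h with test compound at 5, 10 or 15 μg/ml, with matched vehicle. [methyl-3H]-thymidine (0.5 μCi/well) was added for the final 6 h. Cells were harvested onto glass-fibre filters for scintillation counting. Results are % cpm relative to untreated control, mean of 8 donors.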

MDA-MB-231 = assay: MTT cell viability assay in MDA-MB-231; type: cell-based, human; conditions: for Concentration producing 50% growth inhibition (IC50): MDA-MB-231, 48 hours, MTT
[3] = tested on: cancer cell lines HepG2, MCF-7 and MDA-MB-231; assay: Anti-proliferative activity in cancer cell lines; type: cell-based, human; conditions: dose-dependent, three cancer cell lines
MDA-MB-231 cells [4] = assay: Western blot analysis of apoptosis and proliferation proteins; type: cell-based, human; conditions: MDA-MB-231, 40 or 60 μg/ml
In short: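 MDA-MB-231 cells (1 × 10^6) were treated with test compound (40 or 60 μg/ml) or 0.4% v/v ethanol for 24 or 48 h. Lysis used 2% SDS, 10% glycerol, […] Tris-HCl, pH 6.8, on ice, then 95°C for 10 min. Lysates ran on 12% SDS-PAGE onto PVDF and were blocked in 5% milk/TBST. Primaries (overnight) were Bcl-2 and procaspases-3/-8 at 1:100 and cyclin D at 1:200; the β-actin loading control was 1:2000. HRP secondary was used with ECL; three independent experiments.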

MDA-MB-231 cells [5] = assay: DNA fragmentation assay; type: cell-based, human; conditions: MDA-MB-231, 24 and 48 hours
In short: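 MDA-MB-231 cells (1 × 10^6) were attached for 24 h in 100 mm dishes, then given test compound (40–80 μg/ml) or 0.4% v/v ethanol for 24 or 48 h. Lysis was 15 min at 37°C in 200 mM Tris-HCl, 100 mM EDTA, 1% SDS, pH 8.3. RNase A, then proteinase K, each ran 90 min at 56°C, followed by ethanol/sodium acetate precipitation. DNA ran on 1.5% agarose with ethidium bromide beside a 100 bp marker; n=3.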

MDA-MB-231 cells [6] = assay: Annexin V-FITC/PI staining assay; type: cell-based, human; conditions: MDA-MB-231, 24 hours
In short: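 MDA-MB-231 cells (3 × 10^5/well) were exposed to test compound at various concentrations for 24 h. They were washed twice in 1X binding buffer, then labelled with annexin-V FITC plus PI for 15 min at room temperature in the dark, and analysed by flow cytometry. Annexin-V+ PI− (lower right quadrant) was taken as early apoptosis. Three independent experiments were run.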

MDA-MB-231 cells [7] = assay: Cell cycle analysis; type: cell-based, human; conditions: MDA-MB-231, after treatment
In short: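 MDA-MB-231 cells (3 × 10^5/well, 6-well) were plated overnight and then treated with test compound (30–45 μg/ml). They were fixed in 70% v/v ethanol at 4°C overnight and stained with PI (20 μg/ml) plus RNase A (10 μg/ml) for 30 min at 37°C in the dark. Flow cytometry collected 10,000 cells per sample, and cell cycle and apoptotic peaks were modelled; n=3.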

[8] = tested on: human peripheral blood mononuclear cells (PBMC); conditions: ref Yadav et al., 2005; cited from earlier work
[9] = tested on: human peripheral blood mononuclear cells (PBMC); conditions: ref Yadav et al., 2005; cited from earlier work; remark: listed apart in the source

Concentration producing 50% growth inhibition (IC50) (MCF-7) [µg/mL] | Concentration producing 50% growth inhibition (IC50) (HepG2) [µg/mL] | Concentration producing 50% growth inhibition (IC50) (MDA-MB-231) [µg/mL] | SMILES | inhibition of cell proliferation in human normal skin fibroblasts (Hs-68) | Concentration producing 50% growth inhibition (IC50) (Hs-68) [µg/mL] | TNF-α production in PHA-activated PBMC [1] | IFN-γ production in PHA-activated PBMC [1] | IL-2 production in PHA-activated PBMC [1] | proliferation of PHA-activated PBMC [2] | proliferation of cancer cells [3] | further results
>100 | >100 | >100 | CC(C)=CC(=O)C[C@H](C)c1ccc(C)cc1 [ar-turmerone] | did not induce any significant inhibition | >100 | significantly increased | neither α-turmerone (AL) nor ar-turmerone (AR) further altered | neither α-turmerone (AL) nor ar-turmerone (AR) further altered | significantly stimulate | – | IFN-γ production in resting PBMC ([1]; 24 hours, 5, 10 or 15 μg/ml): significantly increased; IL-2 production in resting PBMC ([1]; 24 hours, 5, 10 or 15 μg/ml): significantly increased; TNF-α production in resting PBMC ([1]; 24 hours, 5, 10 or 15 μg/ml): significantly increased
– | – | – | O=C(/C=C/c1ccc(O)cc1)CC(=O)/C=C/c1ccc(O)cc1 [Bisdemethoxycurcumin, bisdemethoxycurcumin] | did not induce any significant inhibition | – | – | – | – | – | significantly inhibited | –
41.8 | 32.9 | 30.2 | CC(C)=CC(=O)CC(C)C1C=CC(C)=CC1 (stereo not drawn) [α-turmerone] | did not induce any significant inhibition | >100 | significantly increased | neither α-turmerone (AL) nor ar-turmerone (AR) further altered | neither α-turmerone (AL) nor ar-turmerone (AR) further altered | significantly stimulate | significantly inhibited | Bcl-2 expression (MDA-MB-231 cells [4]): slightly down-regulated; cleaved PARP (MDA-MB-231 cells [4]): observed; expression level of pro-caspase-3 (MDA-MB-231 cells [4]): significantly decreased; expression level of pro-caspase-8 (MDA-MB-231 cells [4]): significantly decreased; expression of cyclin D1 (MDA-MB-231 cells [4]): significantly decreased; proteolytic cleavage of pro-caspase-9 (fragments p35 and p37) (MDA-MB-231 cells [4]): observed; DNA fragmentation (MDA-MB-231 cells [5]): detected; proportion of early apoptosis cells (Annexin V-FITC positive and PI negative) (MDA-MB-231 cells [6]): increased with the concentrations; cell cycle arrest (MDA-MB-231 cells [7]): no arrest at any phase of the cell cycle; inhibition of cell proliferation compared to the control (MCF-7; MCF-7, 50 μg/ml, 48 hours): ~70%; inhibition of cell proliferation compared to the control (HepG2; HepG2, 50 μg/ml, 48 hours): ~70%; inhibition of cell proliferation compared to the control (MDA-MB-231; MDA-MB-231, 50 μg/ml, 48 hours): ~70%
– | – | – | COc1cc(/C=C/C(O)=C/C(=O)/C=C/c2ccc(O)cc2)ccc1O [Demethoxycurcumin, demethoxycurcumin] | did not induce any significant inhibition | – | – | – | – | – | significantly inhibited | –
– | – | – | COc1cc(/C=C/C(=O)CC(=O)/C=C/c2ccc(O)c(OC)c2)ccc1O [Curcumin, curcumin] | – | – | – | – | – | – | significantly inhibited | PHA-induced proliferation in PBMC [8]: inhibited; IL-2 production in PBMC (PHA-induced) [9]: inhibited
